From ChEMBL document CHEMBL3994595, “Design, synthesis, docking and QSAR study of substituted benzimidazole linked oxadiazole as cytotoxic agents, EGFR and erbB2 receptor inhibitors” (Eur J Med Chem, 2017)

Assays:
Assay type in all cases: toxicity, organism-based
Details in all cases: in vivo, 120 h
[1] = tested on: Rattus norvegicus; assay: Cardiotoxicity in albino rat assessed as vacuolation in left ventricle tissue at 2 mg/kg, po administered for 5 days measured on day 14 by hematoxylin and eosin staining-based microscopic method
Summary of the method: (§1)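 Female albino rats (110-115 g). Doxorubicin given orally at 2 mg/kg daily for 5 days (cumulative 10 mg/kg). Animals observed 14 days, then killed. Hearts fixed in 40% formalin, transverse sections H&E-stained and examined at 100X and 400X for left-ventricle changes.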

[2] = tested on: Rattus norvegicus; assay: Cardiotoxicity in albino rat assessed as loss of cardiac fibre at 2 mg/kg, po administered for 5 days measured on day 14 by hematoxylin and eosin staining-based microscopic method; summary of the method: as §1
[3] = tested on: Rattus norvegicus; assay: Cardiotoxicity in albino rat assessed as inflammation in left ventricle tissue at 2 mg/kg, po administered for 5 days measured on day 14 by hematoxylin and eosin staining-based microscopic method; summary of the method: as §1

Measured: Activity

COc1cccc2c1C(=O)c1c(O)c3c(c(O)c1C2=O)C[C@@](O)(C(=O)CO)C[C@@H]3O[C@H]1C[C@H](N)[C@H](O)[C@H](C)O1 [DOXORUBICIN]
Toxic: [1] | [2] | [3]
